Shown are actives, neighbours in structure and some others; about 2.9% of the full set was active somewhere.
Env fusion inh = inhibitors of HIV Env-mediated cell fusion | HeLa-JRFL Env/CEM21 cell fusion, luciferase | inhibition, % at 12.3 µM | 1.1% of 360,000 active;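 active = mean replicate inhibition score of at least 50 and every replicate individually at or above 50; inconclusive = only one of the two criteria met; inactive = mean below 50 and not all replicates reaching 50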;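 note: 0% = plate neutral controls and 100% = maraviroc near 300 nM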
PAX8 reporter = inhibitors of PAX8 transcriptional activity in RMG-I cells | RMG-I TPO-luciferase reporter, SteadyGlo, 24 h | inhibition, % at 12.6 µM | 1.2% of 360,000 active | AID 652154;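 active = mean replicate inhibition at least 60% with every replicate also reaching 60%; inconclusive = only one of the two criteria is met; inactive = mean below 60% and not all replicates reaching 60%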;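 note: luciferase light reporting Pax8 driven TPO promoter activity; plate controls were median of neutral control wells for no effect and mitoxantrone controls for full effect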
Cneo AK release = causes C. neoformans cell lysis; adenylate kinase release luminescence, 4 h; normalised: neutral wells 0, clomiphene wells 100; lysis activity, % at 15 µM; 0.2% of 360,000 active; AID 651654;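 active = mean lysis activity across replicates of at least 80%, whatever share of replicates individually reach that level; inactive = mean lysis activity below 80%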
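Schedule: static 4 h at 37 °C with compound, 1 h detection; system: C. neoformans cells; benchmarks: Clomiphene as positive control; buffer or medium: fresh YPD medium; measure: luminescence rise reflecting yeast cell lysis; measured by: luminescent adenylate kinase detection reagent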
dFosB activator = enhances mouse delta FosB homodimer DNA binding. P13346. purified delta FosB, TAMRA-CDK5 oligo fluorescence polarization; percent of positive-control signal above neutral wells. activation, % at 25 µM. 0.99% of 340,000 active;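 active = mean activation above about 17%, with every replicate also reaching it, limit read from the data, passing the limit was not always enough; inconclusive = only one of the two conditions met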
Target sequence (P13346 whole entry, looked up): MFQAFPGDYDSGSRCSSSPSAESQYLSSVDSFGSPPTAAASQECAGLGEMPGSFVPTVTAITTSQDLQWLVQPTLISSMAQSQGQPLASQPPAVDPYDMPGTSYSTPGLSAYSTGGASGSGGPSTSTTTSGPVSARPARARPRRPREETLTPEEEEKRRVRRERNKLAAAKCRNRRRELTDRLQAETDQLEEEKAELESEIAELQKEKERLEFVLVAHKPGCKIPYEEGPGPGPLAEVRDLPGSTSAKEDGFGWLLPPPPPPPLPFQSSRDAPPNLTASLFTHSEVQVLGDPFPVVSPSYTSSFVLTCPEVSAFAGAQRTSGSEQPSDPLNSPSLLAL
GSIS activator = GLuc luminescence reporter in INS-1E cells, primary screen for activators of glucose-dependent secretion of insulin. INS-1E GLuc reporter insulin secretion, 2-3 h. activation, % at 16.6 µM. 0.61% of 370,000 active. AID 743287;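 active = lowest replicate activation of at least 40%, so every replicate reaches that level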;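 note: 0% = median of neutral control wells and 100% = median of IBMX positive control wells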
CDK5 inh = blocks human CDK5/p35 kinase activity. Q00535+Q15078. Recombinant CDK5/p35, ADP-Glo luminescence, 60 min. inhibition, % at 10 µM. 0.01% of 330,000 active. AID 488839;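 active = highest replicate inhibition of at least 50% and at least 75% of replicates reaching 50%; inconclusive = only one of the two criteria met; inactive = both criteria failed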;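 note: plate controls were DMSO neutral control for no effect and GW8510 at 10 µM for full effect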
* = called active by the depositor; i = inactive; ? = inconclusive; nt = no result given; [ ] = another dose, or the depositor's remark.

SMILES | Env fusion inh | PAX8 reporter | Cneo AK release | dFosB activator | GSIS activator | CDK5 inh
Cc1ccc(NC(=O)c2cccc(S(=O)(=O)N3CCN(c4ccccc4)CC3)c2)nc1 | 57.0* | 26.9 | -1.2 | 8.2 | -20.4 | 1.8
COc1ccc2c3c([nH]c2c1)[C@@H](CO)N(Cc1ccc(F)cc1)CC31CCN(C)CC1 | nt | 17.5 | nt | nt | 0.0 | nt
CCCNc1c(NS(=O)(=O)c2ccc(Br)cc2)c(=O)oc2ccccc12 | -9.7 | -6.9 | 6.2 | 45.7* | -16.0 | nt
O=C(C[C@@H]1C[C@H]2c3cc(NS(=O)(=O)c4ccc(F)cc4)ccc3O[C@H]2[C@@H](CO)O1)NCc1ccc(-c2ccccc2)cc1 | 25.5[16.7 µM] | 73.5* | 4.9 | nt | -11.3 | nt
COc1ccccc1C(=O)Nc1ccc2c(c1)OC[C@H](C)N(C(C)=O)C[C@@H](C)[C@H](OC)CN(C)C2=O | 13.5[16.7 µM] | 12.3 | -0.5 | nt | -4.4 | nt
COc1ccc(-c2nc(-c3ccccn3)no2)cc1 | 62.5* | 104.2* | nt | -16.2 | 10.9 | 22.6
Cc1ccc(NCc2ccccc2)cc1 | -12.2 | -35.0 | nt | -1.3 | 6.7 | -1.2
O=C(Nc1ccc(S(=O)(=O)N2CCCC2)cc1)c1ccc(CN2CCOCC2)cc1 | 73.6* | nt | -1.1 | -11.8 | nt | 1.4
COc1ccccc1CC(=O)Nc1cc(Cl)ccc1O | -9.2 | nt | nt | -3.2 | -10.5 | -2.6
CC(C(=O)Nc1ccc2[nH]c(=O)[nH]c2c1)N1CCN(Cc2ccc3c(c2)OCO3)CC1 (configuration not stated) | -7.5 | -2.1 | -0.5 | 2.2 | 60.4* | -0.4
COc1ccccc1-c1nc(-c2ccccn2)no1 | 25.6 | 48.7 | -10.3 | -15.9 | 5.7 | 14.5
Cc1cc(C)c2[nH]c(O)c(N=NC(=S)NCC3CCCO3)c2c1 (configuration not stated) | 4.4 | 25.0 | -2.5 | -7.0 | 68.5* | -0.4
C[C@@H]1CN([C@@H](C)CO)C(=O)c2cccc(NC(=O)C3CC3)c2O[C@@H]1CN(C)Cc1ccc(C(=O)O)cc1 | 47.6[16.7 µM] | -12.7 | 53.0 | nt | 10.8 | nt
O=C(C[C@H]1C[C@@H]2c3cc(NC(=O)Nc4ccccc4)ccc3O[C@@H]2[C@@H](CO)O1)NCc1ccccc1 | -16.2[16.7 µM] | 5.3 | -0.2 | nt | 0.2 | nt
O=C(C[C@@H]1CC[C@@H]2[C@H](COC[C@H](O)CN2C(=O)Nc2ccc(Cl)c(Cl)c2)O1)NCc1ccc(Cl)c(Cl)c1 | nt | 9.1 | -6.7 | nt | -21.0 | nt
O=C(C[C@H]1C=C[C@@H](NS(=O)(=O)c2ccccc2)[C@H](CO)O1)NCc1ccccc1F | 0.8[16.7 µM] | -6.3 | 3.5 | nt | -2.4 | nt
C[C@@H]1CCCCO[C@H](CN(C)S(=O)(=O)c2ccc(F)cc2)[C@H](C)CN([C@H](C)CO)C(=O)c2cc(NS(=O)(=O)c3ccc(Cl)cc3)ccc2O1 | 28.8[16.7 µM] | 45.0 | -3.6 | nt | -19.9 | nt
CCOC(=O)C1=C(C)NC2=C(C(=O)CCC2)C1c1coc2ccccc2c1=O (configuration not stated) | nt | nt | -3.8 | -6.8 | 22.4 | -2.8
CCOC(=O)c1c(C)cc2c(CO)n[nH]c(=O)c2c1C | 56.2* | -22.8 | 0.8 | nt | 27.8 | nt
O=C(Cn1ncc(Cl)c(Cl)c1=O)c1ccc2c(c1)OCCO2 | -83.7 | -26.0 | nt | -6.8 | 14.7 | -1.2
COc1ccc(NC(=O)Nc2ccc3c(c2)C(=O)N([C@@H](C)CO)C[C@@H](C)[C@H](CN(C)C(=O)Nc2ccc(C(F)(F)F)cc2)OCCCC[C@@H](C)O3)cc1 | 34.8[16.7 µM] | -11.9 | -0.8 | nt | 12.8 | nt
Cc1nnc(-c2ccc(Oc3ccc(Cl)cc3)c([N+](=O)[O-])c2)o1 | -5.8 | -3.3 | nt | 4.0 | -10.0 | 0.3
C#CC[N+]1(CC#Cc2ccccc2)CCCC1 | nt | nt | 4.1 | 5.7 | 1.9 | 0.7
CC[C@]12c3[nH]c4cc(CCC(=O)N(C)C)ccc4c3CCN1C(=O)[C@@H](CC(=O)NC/C=C(\C)CCC=C(C)C)C[C@@H]2C(=O)N1CCN(C(=O)C2CC2)CC1 | -21.0 | 21.7 | 2.8 | -12.9 | -47.9 | 0.1
COC(=O)c1ccc(NC(=O)CSc2nc3[nH]ncc3c(=O)[nH]2)cc1 | -42.3 | -7.8 | nt | 5.3 | 4.5 | -0.2
SMILES | Env fusion inh | PAX8 reporter | Cneo AK release | dFosB activator | GSIS activator | CDK5 inh
CCCCc1c(-c2ccccc2OC)ncn1Cc1ccc(C)cc1 | 61.3* | 61.3* | nt | nt | 66.0* | nt
COc1ccc(C(=O)CSc2nnc(Cn3cnc4ccccc43)o2)cc1 | 105.9* | -12.0 | 1.6 | -0.2 | nt | -1.2
CC1=C(C(=O)OCc2ccccc2)C(c2ccccc2)NC(=O)N1 (configuration not stated) | 15.8 | 24.7 | 80.3* | -6.3 | -9.7 | 0.6
O=C(CCl)N=c1sccn1Cc1cccc2ccccc12 | 66.3* | 111.3* | nt | -1.2 | 27.1 | -0.6
COc1cccc(NC(=O)C[C@H]2CC[C@H]3[C@H](COc4ccc(NC(C)=O)cc4C(=O)N3C)O2)c1 | 7.1[16.7 µM] | -15.4 | -1.0 | nt | 4.2 | nt
COc1ccc2c3c(n(C)c2c1)[C@@H](CO)N(C(=O)C1CCC1)CC31CCN(C(=O)Nc2cccc(F)c2)CC1 | nt | 17.2 | nt | nt | -28.4 | nt
COC(=O)[C@]12C[C@H](CC(=O)NCc3cccc(C(F)(F)F)c3)C(=O)N(Cc3ccc4c(c3)OCO4)C1=C[C@H](C(C)(C)C)O[C@@H]2C | 59.3* | 14.0 | nt | nt | -34.0 | nt
O=C(c1cccc(F)c1)N1CC2(C1)[C@H](c1ccccc1)[C@H](CO)N2C(=O)C1CCCC1 | nt | nt | nt | nt | -2.5 | nt
Cc1ccc(S(=O)(=O)Nc2ccc3c(c2)C(=O)N([C@H](C)CO)C[C@H](C)[C@H](CN(C)Cc2ccc4c(c2)OCO4)O3)cc1 | nt | 8.0 | 1.9 | nt | -18.1 | nt
COc1ccc(C2=NOC(Cn3nc(C(=O)NCc4cccc(Br)c4)cc3-c3ccccc3)C2)cc1 (configuration not stated) | 85.0* | 23.7 | 0.8 | -3.2 | nt | -0.9
CCOC(=O)c1nc(SC)n(C)c1C(=O)OCC | -3.5 | -2.6 | 0.3 | -3.3 | 54.1* | 1.3
Nc1nc2n(n1)C(c1cccc(Cl)c1)CC(c1ccc(F)cc1)N2 (configuration not stated) | 13.9 | -18.8 | 2.0 | -11.9 | 48.5* | -0.3
CCn1c(-c2cccnc2Cl)nc2cc(Cl)c(Cl)cc21 | 7.5 | nt | -4.6 | -4.7 | -10.8 | -2.4
COc1ccc(S(=O)(=O)N(C)C[C@@H]2OCc3ccccc3-c3ccccc3C(=O)N([C@H](C)CO)C[C@@H]2C)cc1 | nt | nt | -2.1 | nt | -14.6 | nt
O=C(NC(=S)N1CCN(Cc2ccc3c(c2)OCO3)CC1)c1cccc(Br)c1 | nt | 75.7* | 4.5 | -2.2 | 2.2 | 1.2
COCCC(=O)N1CCC(Oc2ccc(C(=O)N3CCCCCC3)cc2)CC1 | -4.9 | -12.0 | -0.9 | -2.5 | 6.6 | nt
O=C(Nc1ccc(F)cc1)c1nc(S(=O)(=O)Cc2ccccc2)ncc1Cl | 10.2 | 104.0* | 0.1 | -3.6 | 18.8 | nt
